Source: ChEMBL document CHEMBL5647697, “Akt inhibition synergizes with polycomb repressive complex 2 inhibition in the treatment of multiple myeloma” (2019)
Calls of active or inactive are those of the source. No cut-off for these calls is given here.

Columns and labels:
MM1.S [1] = assay: Induction of apoptosis in human MM1.S cells assessed as early apoptotic cells preincubated in presence of 5 micromol/L UNC1999 for 48 hrs followed by compound addition at 2 micromol/L incubated for 12 hrs by annexin V/PI staining based flow cytometry (reference value: 8.03%); format: functional; details: dose 2 µmol/L, at 2 µM
MM1.S [2] = assay: Synergistic activity against human MM.1S cells assessed as combination index […] in presence of 5 uM UNC1999 for 72 hrs […] at 0.25 uM incubated for 48 hrs by MTT assay; format: functional
Summary of the method: (§1)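 Cells were exposed to the EZH2/EZH1 inhibitor (UNC1999 or GSK126) for 72 h in total, with the Akt inhibitor added for the last 48 h. Viability was read by MTS assay relative to untreated control cells, in triplicate. The combination index for each dose pair came from isobologram analysis.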

MM1.S [3] = assay: Synergistic activity against human MM.1S cells assessed as combination index […] at 0.5 uM incubated for 48 hrs by […]; format: functional; summary of the method: as §1
OPM-2 [4] = assay: Synergistic activity against human OPM-2 cells assessed as combination index preincubated in presence of 5 uM GSK126 for 72 hrs followed by compound addition at 5 uM incubated for 48 hrs by MTT assay; format: functional
OPM-2/BTZ [5] = assay: Upregulation of EZH1 protein expression in human OPM-2/BTZ cells at 0.03 to 3 micromol/L after 48 hrs by Western blot analysis; format: functional, cell-based; details: dose 0.03-3 µmol/L
NCI-H929 [6] = assay: Downregulation of E2F1 mRNA expression in human NCI-H929 cells incubated at 0.3 to 3 micromol/L for 24 hrs by qRT-PCR analysis; format: functional, cell-based; details: dose 0.3-3 µmol/L
Summary of the method: (§2)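 MM.1S and H929 cells given TAS-117 at the indicated doses for 24 h. mRNA measured by RT-qPCR, fold change after normalization to GAPDH; SD of triplicates; significance versus untreated control.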

OPM-2 [7] = assay: Synergistic activity against human OPM-2 cells assessed as combination index preincubated in presence of 2.5 uM GSK126 for 72 hrs followed by compound addition at 2.5 uM incubated for 48 hrs by MTT assay; format: functional
OPM-2 [8] = assay: Synergistic activity against human OPM-2 cells assessed as combination index preincubated in presence of 1.25 uM GSK126 for 72 hrs followed by compound addition at 1.25 uM incubated for 48 hrs by MTT assay; format: functional
[9] = molecular target: T1, Serine/threonine-protein kinase AKT (Homo sapiens) (UniProt P31751+Q9Y243+P31749); assay: Inhibition of Akt phosphorylation in human OPM-2/BTZ cells after 48 hrs at 0.3 to 2 micromol/L for 48 hrs by Western blot analysis; format: cell-based; details: dose 0.3-2 µmol/L
T1 sequence (P31749 whole entry, looked up): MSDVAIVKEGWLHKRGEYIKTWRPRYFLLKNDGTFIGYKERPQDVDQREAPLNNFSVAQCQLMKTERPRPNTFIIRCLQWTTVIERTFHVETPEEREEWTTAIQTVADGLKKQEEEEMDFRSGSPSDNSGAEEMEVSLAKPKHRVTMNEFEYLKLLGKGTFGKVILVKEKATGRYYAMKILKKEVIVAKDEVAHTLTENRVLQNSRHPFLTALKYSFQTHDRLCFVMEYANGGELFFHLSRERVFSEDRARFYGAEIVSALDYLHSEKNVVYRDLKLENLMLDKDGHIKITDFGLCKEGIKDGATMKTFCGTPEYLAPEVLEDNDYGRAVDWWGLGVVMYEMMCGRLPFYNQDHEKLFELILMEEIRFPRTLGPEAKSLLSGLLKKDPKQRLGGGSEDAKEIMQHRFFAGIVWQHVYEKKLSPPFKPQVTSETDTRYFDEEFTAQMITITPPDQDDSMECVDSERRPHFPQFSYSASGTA
T1 sequence (P31751 whole entry, looked up): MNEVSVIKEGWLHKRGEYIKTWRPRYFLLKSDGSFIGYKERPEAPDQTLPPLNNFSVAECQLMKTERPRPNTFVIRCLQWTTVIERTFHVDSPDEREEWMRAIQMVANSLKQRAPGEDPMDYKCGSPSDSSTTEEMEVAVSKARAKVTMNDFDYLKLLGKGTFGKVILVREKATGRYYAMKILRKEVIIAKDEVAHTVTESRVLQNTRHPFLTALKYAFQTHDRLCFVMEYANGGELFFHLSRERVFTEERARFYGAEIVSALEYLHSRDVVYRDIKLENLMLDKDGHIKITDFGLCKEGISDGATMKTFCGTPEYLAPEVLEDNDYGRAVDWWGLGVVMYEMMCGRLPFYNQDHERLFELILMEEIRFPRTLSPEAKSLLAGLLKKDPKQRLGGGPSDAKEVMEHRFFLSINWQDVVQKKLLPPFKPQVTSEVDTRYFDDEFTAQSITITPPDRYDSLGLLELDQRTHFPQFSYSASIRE
T1 sequence (Q9Y243 whole entry, looked up): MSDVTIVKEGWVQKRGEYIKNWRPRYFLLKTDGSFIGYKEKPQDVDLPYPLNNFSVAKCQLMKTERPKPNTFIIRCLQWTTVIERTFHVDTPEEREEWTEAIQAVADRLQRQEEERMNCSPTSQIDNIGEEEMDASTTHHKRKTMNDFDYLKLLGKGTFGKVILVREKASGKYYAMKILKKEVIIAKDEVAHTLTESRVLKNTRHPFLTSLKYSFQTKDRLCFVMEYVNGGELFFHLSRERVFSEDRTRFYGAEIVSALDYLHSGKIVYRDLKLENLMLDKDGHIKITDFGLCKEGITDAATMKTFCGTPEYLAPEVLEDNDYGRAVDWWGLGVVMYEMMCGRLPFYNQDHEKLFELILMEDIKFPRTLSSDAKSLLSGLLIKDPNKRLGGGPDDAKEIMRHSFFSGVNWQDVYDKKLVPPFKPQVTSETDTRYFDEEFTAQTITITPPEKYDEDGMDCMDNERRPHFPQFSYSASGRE

MM1.S [10] = assay: Synergistic activity against human MM.1S cells assessed as combination index […] in presence of 2.5 uM GSK126 […] at 0.5 uM incubated for 48 hrs by MTT assay; format: functional; summary of the method: as §1
NCI-H929 [11] = assay: Induction of apoptosis in human NCI-H929 cells assessed as late apoptotic cells preincubated in presence of 5 micromol/L UNC1999 for 48 hrs followed by compound addition at 2 micromol/L incubated for 12 hrs by annexin V/PI staining based flow cytometry (reference value: […]%); format: functional; details: dose 2 µmol/L
MM1.S [12] = assay: Upregulation of p27 protein expression in human MM1.S cells incubated at 0.3 to 3 micromol/L for 48 hrs by Western blot analysis; format: functional, cell-based; details: dose 0.3-3 µmol/L
OPM-2 [13] = assay: Effects on EZH2 mRNA expression in human OPM-2 cells at 3 micromol/L incubated for last 24 hrs by qRT-PCR analysis; format: functional, cell-based; details: dose 3.0 µmol/L
OPM-2 [14] = assay: Synergistic activity against human OPM-2 cells assessed as combination index preincubated in presence of 2.5 uM GSK126 for 72 hrs followed by compound addition at 1.25 uM incubated for 48 hrs by MTT assay; format: functional
MM1.S [15] = assay: Synergistic activity against human MM.1S cells assessed as combination index […] at 0.125 uM incubated for 48 hrs by […]; format: functional; summary of the method: as §1
[16] = molecular target: T1, Serine/threonine-protein kinase AKT (Homo sapiens); assay: Inhibition of Akt phosphorylation in human NCI-H929 cells at 0.3 to 5 micromol/L for 6 to 48 hrs by Western blot analysis; format: cell-based; details: dose 0.3-5 µmol/L, time 6-48 hrs
Summary of the method: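 MM.1S and H929 cells were treated with graded doses for 48 h, or with 5 μmol/L for the stated times. Lysates were immunoblotted, with GAPDH, total Akt and H3 as loading controls.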

MM1.S [17] = assay: Synergistic activity against human MM.1S cells assessed as combination index […] at 0.25 uM incubated for 48 hrs by MTT assay; format: functional; summary of the method: as §1
OPM-2/BTZ [18] = assay: Synergistic activity against human OPM-2/BTZ cells assessed as combination index preincubated in presence of 1.25 uM GSK126 for 72 hrs followed by compound addition at 1 uM incubated for 48 hrs by MTT assay; format: functional
MM1.S [19] = assay: Downregulation of CDK1 protein expression in human MM1.S cells incubated at 0.3 to 3 micromol/L for 48 hrs by Western blot analysis; format: functional, cell-based; details: dose 0.3-3 µmol/L
Summary of the method: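 MM.1S and H929 cells given TAS-117 at the indicated doses for 48 h. Protein levels assessed by immunoblot.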

NCI-H929 [20] = assay: Upregulation of EZH1 protein expression in human NCI-H929 cells at 0.03 to 3 micromol/L after 48 hrs by Western blot analysis; format: functional, cell-based; details: dose 0.03-3 µmol/L
Summary of the method: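 MM.1S and H929 cells were treated with graded TAS-117 for 48 h. EZH1 was detected by immunoblot and quantified relative to the GAPDH loading control.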

OPM-2/BTZ [21] = assay: Synergistic activity against human OPM-2/BTZ cells assessed as combination index preincubated in presence of 2.5 uM GSK126 for 72 hrs followed by compound addition at 0.5 uM incubated for 48 hrs by MTT assay; format: functional
MM1.S [22] = assay: Downregulation of E2F2 mRNA expression in human MM1.S cells incubated at 0.3 to 3 micromol/L for 24 hrs by qRT-PCR analysis; format: functional, cell-based; details: dose 0.3-3 µmol/L; summary of the method: as §2
MM1.S [23] = assay: Upregulation of FOXO4 […] expression in human MM1.S cells assessed as enhanced nuclear accumulation at 1 micromol/L after 24 hrs by immunofluorescence staining; format: functional, cell-based; details: dose 1.0 µmol/L
OPM-2 [24] = assay: Synergistic activity against human OPM-2 cells assessed as combination index preincubated in presence of 5 uM UNC1999 for 72 hrs followed by compound addition at 5 uM incubated for 48 hrs by MTS assay
MM1.S [25] = assay: Synergistic activity against human MM.1S cells assessed as combination index […] at 0.5 uM incubated for 48 hrs by MTT assay; format: functional; summary of the method: as §1
MM1.S [26] = assay: Synergistic activity against human MM.1S cells assessed as combination index […] in presence of 2.5 uM UNC1999 […] at 0.5 uM incubated for 48 hrs by […]; format: functional; summary of the method: as §1
NCI-H929 [27] = assay: Synergistic activity against human NCI-H929 cells assessed as combination index […] at 0.25 uM incubated for 48 hrs by […]; format: functional; summary of the method: as §1
OPM-2/BTZ [28] = assay: Synergistic activity against human OPM-2/BTZ cells assessed as combination index preincubated in presence of 2.5 uM GSK126 for 72 hrs followed by compound addition at 2 uM incubated for 48 hrs by MTT assay; format: functional
MM1.S [29] = assay: Induction of apoptosis in human MM1.S cells assessed as early apoptotic cells at 2 micromol/L incubated for 12 hrs by annexin V/PI staining based flow cytometry (reference value: 8.03%); format: functional; details: dose 2 µmol/L, at 2 µM

`C[C@]1(O)C[C@@](N)(c2ccc(-c3nc4n(c3-c3ccccc3)COc3ccncc3-4)cc2)C1` [PIFUSERTIB] showed an Activity (MM1.S [1]) of 40.7%, a CI (MM1.S [2]) of 0.237 and a CI (MM1.S [3]) of 0.889. The CI (OPM-2 [4]) was 5.39, the Activity (OPM-2/BTZ [5]) was “Active” and the Activity (NCI-H929 [6]) was “Active”. For the same molecule, the CI (OPM-2 [7]) was 2.563, the CI (OPM-2 [8]) was 1.29 and the inhibition [9] was “Active”. For the same molecule, the CI (MM1.S [10]) was 0.619, the Activity (NCI-H929 [11]) was 11.3% and the Activity (MM1.S [12]) was “Active”. The Activity (OPM-2 [13]) was “inactive”, the CI (OPM-2 [14]) was 1.462 and the CI (MM1.S [15]) was 1.08. The inhibition [16] was “Active”, the CI (MM1.S [17]) was 0.307 and the CI (OPM-2/BTZ [18]) was 0.923. For the same molecule, the Activity (MM1.S [19]) was “Active”, the Activity (NCI-H929 [20]) was “Active” and the CI (OPM-2/BTZ [21]) was 0.296. For the same molecule, the Activity (MM1.S [22]) was “Active”, the Activity (MM1.S [23]) was “Active” and the CI (OPM-2 [24]) was 6.32. For the same molecule, the CI (MM1.S [25]) was 1.03, the CI (MM1.S [26]) was 0.277 and the CI (NCI-H929 [27]) was 0.778. It also gave a CI (OPM-2/BTZ [28]) of 0.205 and an Activity (MM1.S [29]) of 9.49%.
